A selection: hits, their analogues and other compounds. The true share with any hit is near 2.5%.
MC4R antag cAMP – antagonists of human melanocortin 4 receptor (MC4R); MC4R-expressing cells, MTII-stimulated cAMP, LANCE TR-FRET; inhibition, % at 6.5 µM; hit rate 0.48% among 360,000; AID 540295;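 active means inhibition above its plate's cutoff, the mean of tested wells on that plate plus 3 SD, cut at about 29% in these data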;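 further: 0% = Melanotan II alone and 100% = Melanotan II plus saturating MCL0020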
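Test system: U2OS cells stably expressing human melanocortin 4 receptor (MC4R); also added: Melanotan II challenge; compound: 6.5 µM single dose; timing: 30-min compound preincubation, 1-h Melanotan II challenge, 1-h detection, room temperature; signal: Eu-cAMP/anti-cAMP TR-FRET, emission 671 nm; repeats: one well per compound, no replicates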
A1 inh – inhibitors of the anti-apoptotic protein A1, read as caspase activation; hit rate 0.066% among 330,000; caspase activation, % (concentration not given with the values); MEF A1-2A-BIM cells, Caspase-Glo 3/7 luminescence, 3 h; percent of clofoctol response, vehicle zero;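 active means over half of replicate activation scores above 10%, or exactly half above 10 with the replicate mean above 10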
NTR1 agonist – NTR1 (human) agonism. P30989. NTR1-U2OS beta-arrestin-GFP spot imaging, agonist mode. activation, % at 20 µM. hit rate 0.17% among 330,000. AID 493036;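 active means activation at or above 40% of the spot to cytoplasm intensity ratio, with at least 20 cells analyzed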;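 further: 0% = DMSO without peptide and 100% = 100 nM NTR1 peptide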
MC4R ag barr – activates human MC4R beta-arrestin recruitment; P32245; U2OS MC4R beta-arrestin complementation, luminescence; percent of melanotan II response, DMSO zero; hit rate 0.98% among 360,000; activation, % at 8.9 µM;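 active means activation above a per-plate cutoff, the mean activation of sample wells on that plate plus 3 SD, cut at about 8% in these data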
Exocytosis inh – lytic granule exocytosis inhibition; inhibition, % at 10 µM; hit rate 0.66% among 360,000; TALL-104 LAMP-1 surface exposure, flow cytometry; cells stimulated with thapsigargin and PMA;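 active means inhibition above about 55%, limit read from the data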
HGIII-sPLA2 inh – Blocks human group III sPLA2 activity. Q9NZ20. QFRET BODIPY PC-A2 liposome hydrolysis, fluorescence. inhibition, % at 12.2 µM. hit rate 0.56% among 370,000. AID 743126;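 active means inhibition above mean plus 3 SD of compounds lying within the high and low control bounds, cut at about 19% in these data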;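 further: 0% = median of test compound wells and 100% = no enzyme DMSO wells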
Target sequence (Q9NZ20 whole entry, looked up): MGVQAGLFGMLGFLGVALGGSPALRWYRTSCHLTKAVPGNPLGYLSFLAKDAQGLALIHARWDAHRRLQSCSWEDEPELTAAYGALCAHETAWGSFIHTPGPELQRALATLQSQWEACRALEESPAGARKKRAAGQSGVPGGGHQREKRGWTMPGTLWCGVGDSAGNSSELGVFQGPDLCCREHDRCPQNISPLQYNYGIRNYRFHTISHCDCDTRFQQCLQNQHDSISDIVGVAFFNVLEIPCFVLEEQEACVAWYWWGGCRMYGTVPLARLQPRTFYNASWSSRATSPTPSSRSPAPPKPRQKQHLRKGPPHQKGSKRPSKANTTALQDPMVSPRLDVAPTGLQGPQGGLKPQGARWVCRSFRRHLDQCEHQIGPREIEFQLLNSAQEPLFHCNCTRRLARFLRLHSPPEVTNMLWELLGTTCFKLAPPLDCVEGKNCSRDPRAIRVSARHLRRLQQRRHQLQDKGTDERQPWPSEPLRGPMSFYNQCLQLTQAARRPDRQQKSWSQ
cAMP nonselect – nonselective cAMP signaling inhibitor, MC4R antagonist counter-screen; shares compounds with MC4R antag cAMP; parental U2OS, forskolin cAMP, LANCE TR-FRET; inhibition, % at 6.5 µM; hit rate 26% among 1,600;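 active means mean inhibition over triplicates above the low-control well mean plus 3 SD, set per campaign, cut at about 13% in these data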;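 further: signal is single emission at 671 nm which falls as cellular cAMP rises; 0% = forskolin-stimulated wells and 100% = buffer without forskolin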
MC4R antag conf – human MC4R cAMP antagonism confirmation | shares compounds with MC4R antag cAMP | MC4R-expressing cells, MTII-stimulated cAMP, TR-FRET | inhibition, % at 6.5 µM | hit rate 27% among 1,600; in the data active means inhibition above about 29%;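 further: 0% = agonist stimulated wells alone and 100% = agonist stimulated wells plus saturating reference antagonist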
Numbers without * were called inactive; ? = inconclusive; nt = no result given.

SMILES	MC4R antag cAMP	A1 inh	NTR1 agonist	MC4R ag barr	Exocytosis inh	HGIII-sPLA2 inh	cAMP nonselect	MC4R antag conf
COC(=O)c1c(NC(=O)CC2SC(N)=NC2=O)sc2c1CCC(C)C2 (stereo not given)	6.5	0.6	1.7	0.1	8.1	14.7	nt	nt
Cc1ccc2c(c1)c1c3n2CCN(CC(N)=O)C3CCC1 (stereo not given)	8.2	1.0	3.5	-2.2	?	-9.7	nt	nt
Nc1ccn([C@@H]2O[C@H](C(=O)N[C@H](Cc3ccccc3)C(=O)N3CCN(CCO)CC3)[C@@H](O)[C@H]2O)c(=O)n1	nt	nt	nt	nt	nt	6.3	nt	nt
O=C(Cc1cccc2ccccc12)N1CCN(c2ncccn2)CC1	29.5*	1.4	-0.4	-0.7	-1.0	4.1	1.7	-2.1
Cc1ccc(OCC(=O)NNC(=O)C2CCN(c3nc(C)cc(C)n3)CC2)cc1	28.6*	-0.1	0.2	1.2	4.1	-1.1	-3.6	-19.6
CSC(=Cc1ccc(C(=O)c2ccc(C)cc2)n1C)S(C)=O (stereo not given)	nt	nt	nt	nt	nt	2.8	nt	nt
O=C(COC(=O)c1cnc(Cl)c(Cl)c1)NCCC1=CCCCC1	37.9*	1.2	8.4	-2.4	-6.6	0.8	27.6*	35.7*
COc1ccc2c(c1)CCC1(C)CC(=O)C(Br)=C21 (stereo not given)	39.5*	nt	nt	-0.4	2.6	8.0	33.7*	52.7*
COc1ccc(N(C)S(=O)(=O)c2cccc(C(=O)OCC(=O)NCc3ccccc3OC)c2)cc1	30.1*	-0.1	3.7	-1.1	11.8	-14.9	3.1	5.2
CCCC(=O)NC(NC(=S)Nc1ccc(N=Nc2ccccc2)cc1)C(Cl)(Cl)Cl (stereo not given)	29.3*	-0.5	18.3	-2.7	5.1	2.6	-1.4	16.1
CC(C)Cn1c(N)c(C(=O)COC(=O)c2ccc([N+](=O)[O-])o2)c(=O)n(C)c1=O	35.0*	0.7	3.4	-1.9	-5.8	-1.2	10.3	19.0
COC(=O)[C@]12C[C@H](CC(=O)N3CCOCC3)C(=O)N(Cc3ccccc3)C1=C[C@H](COCc1ccccc1)O[C@@H]2C	nt	nt	nt	nt	nt	1.0	nt	nt
Cc1ccc(CNC(=O)O[C@H]2CC[C@@]34CCCN3C(=O)CCC[C@H]4C2)cc1	nt	nt	nt	nt	nt	3.4	nt	nt
CC(C)[C@H](NC(=O)OCc1ccccc1)C(=O)N[C@@H](Cc1ccccc1)C1(O)CN(C)C(C(=O)NCc2ccccn2)CO1 (stereo not given in full)	nt	nt	nt	nt	nt	-3.6	nt	nt
CC(C)N(C[C@@H]1CSCCS(=O)(=O)N1)C1CCCCC1	nt	nt	nt	nt	nt	-2.2	nt	nt
O=C(Nc1nc(=O)n(C(=O)C2CC2)s1)c1ccccc1	30.5*	-0.1	-0.7	0.8	-0.7	8.7	0.6	-1.9
NC(=O)c1ccc(NCC2COc3ccccc3O2)c([N+](=O)[O-])c1 (stereo not given)	36.1*	-0.7	1.7	-0.8	1.6	0.9	-1.7	-3.1
CC(C)[C@H](NC(=O)OC(C)(C)C)c1nnc(S(=O)(=O)Cc2c(F)cccc2Cl)o1	64.2*	-0.4	32.7	-2.7	33.6	-0.8	27.5*	33.8*
Clc1cc(-c2ccccc2)nc(-c2ccccc2)n1	30.0*	-0.1	12.0	-0.7	-4.2	6.4	16.6*	29.4*
Cc1[nH]nc(S(=O)CC(=O)O)c1[N+](=O)[O-] (stereo not given)	31.4*	-0.9	0.6	1.6	12.6	6.7	-1.3	-11.2
CC1=NN(c2ccccc2)C(=O)/C1=C\c1cn(-c2ccccc2)nc1C	28.5*	0.0	6.7	3.5	-1.4	4.1	5.1	6.4
Cc1coc2cc3oc(=O)c(CCC(=O)N4CCC(C(=O)O)(c5ccccc5)CC4)c(C)c3cc12	15.8	-1.1	-1.1	0.3	-0.6	-0.7	nt	nt
Cc1ccc(C(=O)Nc2nc(=O)n(C(=O)C3CC3)s2)cc1	14.4	-0.3	0.9	0.6	1.1	1.3	nt	nt
CN(Cc1c(F)cccc1Cl)C(=O)CCc1c[nH]c2ccccc12	29.2*	0.3	1.2	-2.3	23.0	-49.0	3.4	1.4
COc1ccc(CCNC(=O)C2CCC(=O)N2S(=O)(=O)c2ccc(C)cc2)cc1 (stereo not given)	4.9	0.0	0.4	-0.8	0.2	-9.1	nt	nt
Cc1nc(SCC(=O)N2CCCCCC2)c2c(=O)n(C)c(=O)n(CC(C)C)c2n1	32.6*	nt	nt	0.6	-0.9	12.4	3.1	12.7

Source: PubChem BioAssay
